According to ChEMBL document CHEMBL4196022, “Alkynyl-containing phenylthiazoles: Systemically active antibacterial agents effective against methicillin-resistant Staphylococcus aureus (MRSA)” (Eur J Med Chem, 2018):
Converted amounts (≈) assume the structure as drawn. The source made the active and inactive calls. The rule behind the calls is not given here. Positions of bridges follow the written chain, without caps; N, C: chain ends. Non-standard residues stand in square brackets, D forms with d. Residues, ends and D or L forms follow the SMILES beside them. *: point of attachment. Ileψ(thiazoline)Cys = CC[C@H](C)[C@H](N)C1=N[C@H](C(=O)*)CS1; dOrn = NCCC[C@@H](N)C(=O)O

Columns and labels:
[1] = Efflux ratio of apparent permeability in human Caco2 cells at 10 uM after 60 mins by LC-MS/MS analysis; format: ADME, cell-based; conditions: caco-2, 1 h
Summary of the method: (§1)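 Caco-2 monolayers were seeded at 1 × 10^5 cells/cm2 and differentiated for three weeks. Test article was at 10 μM (1% DMSO) in HBSS-MES pH 6.5 or HBSS-HEPES pH 7.4 and added to the donor side. Incubation ran 60 min (A→B) or 40 min (B→A), and receiver buffer was analysed by LC/MS/MS. Lucifer yellow and fluorescein checked monolayer integrity. Efflux ratio = Papp(B→A)/Papp(A→B).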

[2] = Apparent permeability from apical to basolateral side in human Caco2 cells at 10 uM after 60 mins by LC-MS/MS analysis; format: ADME, cell-based; conditions: caco-2, 1 h; summary of the method: as §1
[3] = Apparent permeability from basolateral to apical side in human Caco2 cells at 10 uM after 60 mins by LC-MS/MS analysis; format: ADME, cell-based; conditions: caco-2, 1 h
[4] = biological target: T1, Undecaprenyl-diphosphatase (Escherichia coli (strain K12), UniProt P60932); experiment: Inhibition of Escherichia coli UPPP expressed in Escherichia coli C41(DE3) using FPP as substrate preincubated for 15 mins followed by substrate addition measured after 20 mins by malachite green assay
T1 sequence (P60932 whole entry): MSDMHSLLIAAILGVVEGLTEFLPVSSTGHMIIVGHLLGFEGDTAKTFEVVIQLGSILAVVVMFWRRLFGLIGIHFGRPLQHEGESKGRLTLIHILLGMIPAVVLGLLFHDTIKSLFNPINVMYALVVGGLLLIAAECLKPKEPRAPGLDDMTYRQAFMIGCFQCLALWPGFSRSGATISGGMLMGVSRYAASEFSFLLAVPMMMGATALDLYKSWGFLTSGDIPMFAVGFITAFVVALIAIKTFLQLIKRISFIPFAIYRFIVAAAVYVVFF

Staphylococcus aureus [5] = experiment: Antibacterial activity against methicillin-resistant Staphylococcus aureus NRS123 (USA400) infected in mouse J774 cells at 4 ug/ml after 24 hrs; format: functional, organism-based
Summary of the method: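 J774 macrophages grown in DMEM with 10% FBS at 37 °C, 5% CO2. Infected with USA400 at MOI ~100:1 for 1 h, then washed with gentamicin 50 μg/mL. Treated in triplicate wells for 24 h, washed with gentamicin again and lysed with 0.1% Triton X-100. Lysate plated on tryptic soy agar for 18–22 h; CFU/mL counted.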

Staphylococcus aureus [6] = experiment: Bactericidal activity against methicillin-resistant Staphylococcus aureus NRS123 (USA400) at 4 times MIC after 24 hrs by time kill assay; format: functional, organism-based
Staphylococcus aureus [7] = experiment: Bactericidal activity against methicillin resistant vancomycin-resistant Staphylococcus aureus VRS12 up to 18 hrs by broth microdilution assay; format: functional; conditions: VRS12, 18 h, read-out: MBC99.9
Summary of the method: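 MBC set up from the MIC plates. Aliquots from wells with no growth spotted onto tryptic soy agar and incubated at 37 °C for at least 18 hours. MBC taken as the lowest concentration giving 99.9% inhibition of bacterial growth.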

Staphylococcus aureus [8] = experiment: Antibacterial activity against methicillin-resistant Staphylococcus aureus USA300 infected in Caenorhabditis elegans AU37 assessed as reduction in bacterial burden at 20 ug/ml after 18 hrs relative to control; format: functional
Summary of the method: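 L4-stage C. elegans AU37 infected on USA300 lawns for 6 h and washed with M9 buffer. 25–30 worms per well exposed to 20 μg/mL for 18 h, in triplicate. Worms then lysed and plated on TSA with 5 μg/mL nalidixic acid for 17 h at 37 °C. CFU per worm expressed as % reduction versus PBS.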

Staphylococcus aureus [9] = experiment: Antibacterial activity against vancomycin-resistant Staphylococcus aureus VRS12 after 20 hrs by broth microdilution assay; format: functional; conditions: VRS12, 20 h
Summary of the method: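 Broth microdilution per CLSI in cation-adjusted Mueller Hinton broth. Compounds serially diluted, in triplicate. Incubation at 37 °C for at least 20 hours. MIC taken as the lowest concentration with no visible bacterial growth.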

CNC(=C[N+](=O)[O-])NCCSCc1ccc(CN(C)C)o1 [RANITIDINE]
Ratio [1]: 6.3 | Papp [2]: 0.27 ×10⁻⁶ cm/s | Papp [3]: 1.71 ×10⁻⁶ cm/s

CC[C@H](C)[C@H](N)C1=N[C@H](C(=O)N[C@@H](CC(C)C)C(=O)N[C@H](CCC(=O)O)C(=O)N[C@H](C(=O)N[C@H]2CCCCNC(=O)[C@H](CC(N)=O)NC(=O)[C@@H](CC(=O)O)NC(=O)[C@H](Cc3cnc[nH]3)NC(=O)[C@@H](Cc3ccccc3)NC(=O)[C@H]([C@@H](C)CC)NC(=O)[C@@H](CCCN)NC2=O)[C@@H](C)CC)CS1 [BACITRACIN] ({Ileψ(thiazoline)Cys}-L[dE]IK[dOrn]I[dF]H[dD]N; lactam 4-C)
IC50 [4]: 5.6 µM

CN[C@H](CC(C)C)C(=O)N[C@H]1C(=O)N[C@@H](CC(N)=O)C(=O)N[C@H]2C(=O)N[C@H]3C(=O)N[C@H](C(=O)N[C@H](C(=O)O)c4cc(O)cc(O)c4-c4cc3ccc4O)[C@H](O)c3ccc(c(Cl)c3)Oc3cc2cc(c3O[C@@H]2O[C@H](CO)[C@@H](O)[C@H](O)[C@H]2O[C@H]2C[C@](C)(N)[C@H](O)[C@H](C)O2)Oc2ccc(cc2Cl)[C@H]1O [VANCOMYCIN]
Activity (Staphylococcus aureus [5]): inactive | Activity (Staphylococcus aureus [6]): Active | MBC (Staphylococcus aureus [7]): 256 µg/mL (≈ 177 µM) | Activity (Staphylococcus aureus [8]): Active | MIC (Staphylococcus aureus [9]): 16 µg/mL (≈ 11 µM)
